# Measured values as given in PMC3790647 (Clinical cancer research : an official journal of the …, 2013).
# Columns and labels:
# HDAC enzyme = assay: Cellular HDAC enzyme activity assay in patient blood cells; format: in vivo, human; conditions: plasma concentration, 2 hour post-dose on day 1, all dose levels, Hill model
# Procedure, shortened: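 Whole citrate blood (1 ml) was incubated 2 h at 37°C with fluorogenic substrate Boc-K(Ac)-AMC, then erythrocytes were lysed and cells stored at −80°C. Developer reagent lysed cells and released fluorescence from the deacetylated substrate, read by fluorimetry. Untreated control was set as 100% activity and 10 μM trichostatin A as 100% inhibition. Sampling: C1D1 pre-dose, 2, 5, 8, 24 h; C1D5; C4D5.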
# [1] = system: patients with advanced solid tumors; assay: Safety and tolerability, first-in-human dose escalation; format: in vivo; conditions: for Total number of AEs at each dose level: treatment-related clinical AEs
# Procedure, shortened: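 Open-label 3+3 escalation: oral once-daily dosing on days 1–5 every 14 days at 100, 200, 400, 600 and 800 mg, with 3–6 patients per level and 4 cycles. Adverse events were graded by NCI-CTC-AE v3.0 from first dose to 30 days after last dose. DLTs were assessed over the first 14 days. Evaluable patients had five consecutive doses plus safety evaluations over nine days.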
# advanced solid tumors = assay: Tumor response by RECIST 1.0; format: in vivo, human
# Procedure, shortened: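 Patients with at least one RECIST-measurable lesion and progressive disease at entry had CT and/or MRI every 8 weeks for up to 6 months of treatment, then every 12 weeks. Response was scored by RECIST 1.0. Dosing was oral once daily on days 1–5 every 14 days, 100–800 mg.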
# [2] = system: rodent and human cancer cell lines; conditions: large variety of cell lines; ref Investigator’s Brochure, version 5, 2010; cited from earlier work
# HeLa cells = conditions: ref Investigator’s Brochure, version 5, 2010; cited from earlier work
# multiple myeloma cells = conditions: cited from earlier work
# [3] = system: relapsed/refractory Hodgkin lymphoma; conditions: cited from earlier work
# [4] = first 4 treatment cycles, 68 cycles
structure (smiles),measurement,setting,value
CN(C)Cc1ccc(S(=O)(=O)n2ccc(/C=C/C(=O)NO)c2)cc1 [resminostat],Resminostat concentration at 50% of HDAC enzyme inhibition,HDAC enzyme,306 ng/mL
same,"Dysgeusia, treatment-related, patients by maximum grade","[1]; 100 mg (N=3), grade 1",1
same,"Fatigue, treatment-related, patients by maximum grade","[1]; 100 mg (N=3), grade 1",1
same,Total number of AEs at each dose level,[1]; 100 mg (N=3),2
same,"Nausea, treatment-related, patients by maximum grade","[1]; 200 mg (N=3), grade 1",1
same,"ALT increase, treatment-related, patients by maximum grade","[1]; 200 mg (N=3), grade 2",1
same,Total number of AEs at each dose level,[1]; 200 mg (N=3),2
same,"Arrhythmia, treatment-related, patients by maximum grade","[1]; 400 mg (N=3), grade 1",1
same,"Thrombocytopenia, treatment-related, patients by maximum grade","[1]; 400 mg (N=3), grade 1",1
same,"Nausea, treatment-related, patients by maximum grade","[1]; 400 mg (N=3), grade 2",2
same,Total number of AEs at each dose level,[1]; 400 mg (N=3),4
same,"Anorexia, treatment-related, patients by maximum grade","[1]; 600 mg (N=3), grade 1",1
same,"Depression, treatment-related, patients by maximum grade","[1]; 600 mg (N=3), grade 1",1
same,"Diarrhea, treatment-related, patients by maximum grade","[1]; 600 mg (N=3), grade 1",1
same,"Dysgeusia, treatment-related, patients by maximum grade","[1]; 600 mg (N=3), grade 1",1
same,"Fatigue, treatment-related, patients by maximum grade","[1]; 600 mg (N=3), grade 1",1
same,"Nausea, treatment-related, patients by maximum grade","[1]; 600 mg (N=3), grade 1",3
same,"Vomiting, treatment-related, patients by maximum grade","[1]; 600 mg (N=3), grade 1",2
same,"Anemia, treatment-related, patients by maximum grade","[1]; 600 mg (N=3), grade 2",1
same,"Fatigue, treatment-related, patients by maximum grade","[1]; 600 mg (N=3), grade 2",1
same,"Anorexia, treatment-related, patients by maximum grade","[1]; 800 mg (N=7), grade 1",3
same,"Dysgeusia, treatment-related, patients by maximum grade","[1]; 800 mg (N=7), grade 1",1
same,"Electrocardiogram QT prolongation, treatment-related, patients by maximum grade","[1]; 800 mg (N=7), grade 1",1
same,"Epistaxis, treatment-related, patients by maximum grade","[1]; 800 mg (N=7), grade 1",1
same,"Fatigue, treatment-related, patients by maximum grade","[1]; 800 mg (N=7), grade 1",1
same,"Hypokalemia, treatment-related, patients by maximum grade","[1]; 800 mg (N=7), grade 1",1
same,"Nausea, treatment-related, patients by maximum grade","[1]; 800 mg (N=7), grade 1",4
same,"Vomiting, treatment-related, patients by maximum grade","[1]; 800 mg (N=7), grade 1",2
same,"Weight decrease, treatment-related, patients by maximum grade","[1]; 800 mg (N=7), grade 1",1
same,"AST increase, treatment-related, patients by maximum grade","[1]; 800 mg (N=7), grade 2",1
same,"Anorexia, treatment-related, patients by maximum grade","[1]; 800 mg (N=7), grade 2",1
same,"Diarrhea, treatment-related, patients by maximum grade","[1]; 800 mg (N=7), grade 2",1
same,"Dysgeusia, treatment-related, patients by maximum grade","[1]; 800 mg (N=7), grade 2",1
same,"Fatigue, treatment-related, patients by maximum grade","[1]; 800 mg (N=7), grade 2",3
same,"Nausea, treatment-related, patients by maximum grade","[1]; 800 mg (N=7), grade 2",2
same,"Vomiting, treatment-related, patients by maximum grade","[1]; 800 mg (N=7), grade 2",2
same,"Weight decrease, treatment-related, patients by maximum grade","[1]; 800 mg (N=7), grade 2",1
same,"ALT increase, treatment-related, patients by maximum grade","[1]; 800 mg (N=7), grade 3",1
same,"Fatigue, treatment-related, patients by maximum grade","[1]; 800 mg (N=7), grade 3",1
same,"Nausea, treatment-related, patients by maximum grade","[1]; 800 mg (N=7), grade 3",1
same,"Vomiting, treatment-related, patients by maximum grade","[1]; 800 mg (N=7), grade 3",1
same,Evaluable patients sustaining a DLT,"[1]; 800 mg dose level, first cycle",1 of 6
same,"AST abnormalities, share of all administered cycles",[1]; 68 cycles,21%
same,Patients who omitted doses due to treatment-related AEs,[1]; N=19,21%
same,Patients who underwent dose reductions due to treatment-related AEs,[1]; N=19,21%
same,"ALT increase, treatment-related, patients by maximum grade","[1]; Total (N=19), grade 1",2
same,"AST increase, treatment-related, patients by maximum grade","[1]; Total (N=19), grade 1",1
same,"Anemia, treatment-related, patients by maximum grade","[1]; Total (N=19), grade 1",1
same,"Anorexia, treatment-related, patients by maximum grade","[1]; Total (N=19), grade 1",4
same,"Arrhythmia, treatment-related, patients by maximum grade","[1]; Total (N=19), grade 1",1
same,"Depression, treatment-related, patients by maximum grade","[1]; Total (N=19), grade 1",1
same,"Diarrhea, treatment-related, patients by maximum grade","[1]; Total (N=19), grade 1",1
same,"Dysgeusia, treatment-related, patients by maximum grade","[1]; Total (N=19), grade 1",3
same,"Electrocardiogram QT prolongation, treatment-related, patients by maximum grade","[1]; Total (N=19), grade 1",1
same,"Epistaxis, treatment-related, patients by maximum grade","[1]; Total (N=19), grade 1",1
same,"Fatigue, treatment-related, patients by maximum grade","[1]; Total (N=19), grade 1",3
same,"Hypokalemia, treatment-related, patients by maximum grade","[1]; Total (N=19), grade 1",1
same,"Nausea, treatment-related, patients by maximum grade","[1]; Total (N=19), grade 1",8
same,"Thrombocytopenia, treatment-related, patients by maximum grade","[1]; Total (N=19), grade 1",1
same,"Vomiting, treatment-related, patients by maximum grade","[1]; Total (N=19), grade 1",4
same,"Weight decrease, treatment-related, patients by maximum grade","[1]; Total (N=19), grade 1",1
same,"Anorexia, treatment-related, patients by maximum grade","[1]; Total (N=19), grade 2",1
same,"Diarrhea, treatment-related, patients by maximum grade","[1]; Total (N=19), grade 2",1
same,"Dysgeusia, treatment-related, patients by maximum grade","[1]; Total (N=19), grade 2",1
same,"Fatigue, treatment-related, patients by maximum grade","[1]; Total (N=19), grade 2",4
same,"Nausea, treatment-related, patients by maximum grade","[1]; Total (N=19), grade 2",4
same,"Vomiting, treatment-related, patients by maximum grade","[1]; Total (N=19), grade 2",2
same,"Weight decrease, treatment-related, patients by maximum grade","[1]; Total (N=19), grade 2",1
same,"Fatigue, treatment-related, patients by maximum grade","[1]; Total (N=19), grade 3",1
same,"Nausea, treatment-related, patients by maximum grade","[1]; Total (N=19), grade 3",1
same,"Vomiting, treatment-related, patients by maximum grade","[1]; Total (N=19), grade 3",1
same,Grade 4 treatment-related adverse events,[1]; all dose levels,No grade 4 treatment-related adverse event
same,Treatment-related deaths,[1]; all dose levels,No treatment-related deaths
same,"Anemia regardless of causality, patients","[1]; all grades, N=19",89%
same,"GGT elevation regardless of causality, patients","[1]; all grades, N=19",80%
same,"Hypermagnesemia, patients","[1]; all grades, N=19",26%
same,"Hypokalemia, patients","[1]; all grades, N=19",58%
same,"Hyponatremia, patients","[1]; all grades, N=19",58%
same,"Lymphopenia, patients","[1]; all grades, N=19",89%
same,"Neutropenia, patients","[1]; all grades, N=19",21%
same,"Grade 1-2 dysgeusia, patients",[1]; all patients (N=19),21%
same,Patients with SAEs unrelated to treatment,[1]; all patients (N=19),37%
same,Patients with treatment-related SAE,[1]; all patients (N=19),11%
same,"Treatment-related anorexia, irrespective of grade, patients",[1]; all patients (N=19),26%
same,"Treatment-related fatigue, irrespective of grade, patients",[1]; all patients (N=19),42%
same,"Treatment-related nausea, irrespective of grade, patients",[1]; all patients (N=19),68%
same,"Treatment-related vomiting, irrespective of grade, patients",[1]; all patients (N=19),37%
same,Number of treatment-related serious adverse events (SAE),"[1]; all patients (N=19), both patients in 800 mg cohort",3
same,"Anorexia, irrespective of causality and grade, share of administered cycles",[1]; [4],31%
same,"Fatigue, irrespective of causality and grade, share of administered cycles",[1]; [4],40%
same,"Grade 3 fatigue, number of treatment cycles",[1]; [4],3 treatment cycles
same,"Nausea, irrespective of causality and grade, share of administered cycles",[1]; [4],60%
same,"Hypokalemia, patients","[1]; grade 1, N=19",47%
same,"Hyponatremia, patients","[1]; grade 1, N=19",47%
same,"Leukopenia, patients","[1]; grade 1-2, N=19",37%
same,"Thrombocytopenia, patients","[1]; grade 1-2, N=19",37%
same,"Anemia regardless of causality, patients","[1]; grade 2, N=19",47%
same,"Lymphopenia, patients","[1]; grade 2, N=19",42%
same,"Anemia regardless of causality, patients","[1]; grade 3, N=19",11%
same,"GGT elevation, patients","[1]; grade 3, N=19",11%
same,"Hypokalemia, patients","[1]; grade 3, N=19",11%
same,"Hyponatremia, patients","[1]; grade 3, N=19",11%
same,"Lymphopenia, patients","[1]; grade 3, N=19",21%
same,Maximum tolerated dose (MTD),"[1]; once-daily days 1-5 every 14 days, up to 800 mg",not reached
same,Recommended phase II dose (RP2D),[1]; orally once-daily on days 1-5 every 14 days,600 mg
same,Patients who achieved SD,advanced solid tumors; 600 mg dose group,Three of 3
same,Patients with stable disease (SD) lasting >8 weeks,"advanced solid tumors; all dose levels, 95% CI: 34–80",58%
same,Reduction in the sum of the longest diameters of tumor target lesions,advanced solid tumors; one patient with metastatic thymoma,27%
same,Time on study with SD,"advanced solid tumors; patient with liposarcoma, 31 cycles",14.2 months
same,Concentrations that inhibit proliferation,[2],sub-to-low micromolar
same,Induction of histone H3 hyperacetylation and endogenous p21waf1,HeLa cells,dose-dependent induction
same,"Apoptosis signalling (Bim, Bax, Caspases 3, 8 and 9 up; Bcl-xL down)",multiple myeloma cells,pro-apoptotic signals were seen
same,"Objective response rate (Cheson criteria, independent central review, interim analysis)",[3]; 11 of 33 evaluable patients,33%
same,Clinical benefit rate,[3]; 18 of 33 patients,55%
